# mIAP activ: increases mouse intestinal alkaline phosphatase activity; muIAP, CDP-Star luminescence, 30 min; stronger effect = higher value; 1 = vehicle-only enzyme signal, 0 = enzyme-free wells; hit rate 0.24% among 330,000; activation factor at 10 µM;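 active = activation factor of at least 2 at 20 µM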
#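 also added = chemiluminescent substrate CDP-Star | test system = mouse IAP enzyme | signal = chemiluminescence readout | compound = DMSO-dissolved test compounds | incubation = 30 min at room temperature | benchmarks = DMSO wells, no-enzyme wells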
# hIAP act: increases human intestinal alkaline phosphatase activity; P09923; purified human IAP, CDP-Star luminescence, 30 min; stronger effect = higher value; 1 = vehicle-only enzyme, 0 = enzyme-free background; activation factor at 10 µM; hit rate 0.16% among 330,000; AID 2524;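 active = activation factor of the enzyme at least 2-fold when tested at 20 µM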
# bIAP inh: blocks bovine intestinal alkaline phosphatase activity. inhibition, % at 20 µM. purified bovine IAP, CDP-star luminescence, 30 min. AID 1019. 190,000 tested, under 10 active;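 active = over 50% inhibition of intestinal alkaline phosphatase at 20 µM in the single-dose screen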
#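 System: Purified bovine intestinal alkaline phosphatase (IAP) enzyme | Input: IAP diluted 1/65,000,000 in the well | Also added: CDP-star chemiluminescent phosphatase substrate, 30 µM final | Dosing: 20 µM single dose | Times: Enzyme reaction for 30 min at room temperature | Detection: Luminescence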
# bIAP act: intestinal alkaline phosphatase (bovine) activation; purified bovine IAP, CDP-star luminescence, 30 min; stronger effect = higher value; fold of DMSO-control signal, blank-subtracted; activation factor at 20 µM; hit rate 0.17% among 200,000;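 active = activation factor of 2 or more at 20 µM, a signal rise over negative controls twice the positive control's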
# mIAP block: mouse IAP inhibition. purified mouse IAP, CDP-Star luminescence, 30 min. inhibition, % at 10 µM. AID 2806. hit rate 0.2% among 330,000;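 active = inhibition of at least 40% at 10 µM in the primary screen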;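 note: plate controls were DMSO with enzyme for no effect and no enzyme wells for full effect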
# hIAP block: blocks human intestinal alkaline phosphatase. P09923. purified IAP, CDP-Star luminescence, 30 min. inhibition, % at 10 µM. hit rate 0.12% among 330,000. AID 2544;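 active = inhibition reaching a set limit with compound at 10 µM in the primary screen, cut at about 35% in these data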;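 note: plate controls were DMSO wells with enzyme for no effect and no-enzyme buffer wells for full effect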
# mIAP inh confirm: mouse IAP inhibition confirmation | shares compounds with mIAP block | hit rate 4.7% among 11,000 | purified mouse IAP, CDP-Star luminescence, 30 min | inhibition, % at 10 µM | AID 434971;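 active = inhibition of at least 40% at 10 µM in either of the two replicates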;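 note: plate controls were DMSO wells with enzyme for no effect and buffer wells lacking enzyme for full effect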
# Active calls of the source: *; . = no result given. The list is not random: actives were taken first. Their share in the collection is about 0.79%.
SMILES,mIAP activ,hIAP act,bIAP inh,bIAP act,mIAP block,hIAP block,mIAP inh confirm
Cc1ccc(S(=O)(=O)N2CCC(C(=O)Nc3ccc(S(=O)(=O)N4CCCC4)cc3)CC2)cc1C,2.2*,0.92,.,.,-115,8,-122
CCN(c1ccccc1)S(=O)(=O)c1c(C)noc1C,1,0.97,.,.,-5,3,.
Cc1cccc(NC(=O)NCCCCc2ccccc2)c1,2.3*,1.1,.,.,-132,-8,-138
Cc1ccc(CC2CC(=O)N(c3ccc(C)cc3)C2=O)cc1 (configuration not stated),1,0.99,5,0.9,0,1,.
COc1cccc(C(C)NC(=O)Nc2cccc(C(F)(F)F)c2)c1 (configuration not stated),5.3*,1.5,15,0.8,-426,-50,-284
Cc1ccc(C)c(CN2CCC(CNC(=O)Nc3ccc(Cl)cc3)CC2)c1,2.7*,1.3,.,.,-172,-34,-123
Cc1ccc(S(=O)(=O)N(C)C[C@@H]2Oc3ccc(NC(=O)Nc4cccc5ccccc45)cc3C(=O)N([C@H](C)CO)C[C@H]2C)cc1,3.3*,1.1,.,.,-225,-9,-113

# Assay outcomes from PubChem BioAssay.
